Activity calls are given as the source filed them. The calls are words filed in the database; no cut-off is given here.
Key:
[1] = Cytotoxicity against human CEM-SS cells infected with HIV1 3B after 6 days by XTT assay; format: cell-based; details: read-out: TC50
[2] = test system: Human immunodeficiency virus 1; assay: Antiviral activity against HIV1 3B infected in human CEM-SS cells assessed as inhibition of viral replication after 6 days by XTT assay; format: functional, organism-based
Outline: (§1)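 Peptides were added in triplicate at six serial concentrations, 0.32–100 μg/ml. Cultures were held at 37°C, 5% CO2 for 6 days, then stained with XTT. EC50 (virus inhibition) and TC50 (cell viability) were derived from the XTT read-out, and TI was taken from these.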

Escherichia coli = assay: Antibacterial activity against Escherichia coli K-12; format: functional, organism-based
[3] = Therapeutic index, ratio of TC50 for human CEM-SS cells infected with HIV1 3B to EC50 for HIV1 3B infected in human CEM-SS cells; format: cell-based; details: read-out: TI
Outline: as §1, with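 “CEM-SS cells (2.5 × 10^3/well) in RPMI 1640 with 10% heat-inactivated FBS were infected with HIV-1 IIIB (MOI 0.0005–0.001). Peptides” for “Peptides”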

[4] = Human immunodeficiency virus 1, 3B, CEM-SS, 144 h

| Molecule | CC50 at 144 h [1] | EC50 [2, 4] | Activity (Escherichia coli) | selectivity ratio [3] | EC50 ([2]; cem-ss) |
| --- | --- | --- | --- | --- | --- |
| H-RQRVEELSKFSKKGAAARRRK-OH [Misgurin] | > 40 µM | > 40 µM |  |  |  |
| CC[C@H](C)[C@H](NC(=O)[C@H](CCCCN)NC(=O)[C@H](CCC(=O)O)NC(=O)[C@H](CCCCN)NC(=O)[C@H](CO)NC(=O)[C@H](CCCCN)NC(=O)[C@H](CCCNC(=N)N)NC(=O)[C@H](Cc1ccccc1)NC(=O)[C@H](Cc1ccccc1)NC(=O)[C@H](CC(=O)O)NC(=O)CNC(=O)[C@H](CC(C)C)NC(=O)[C@@H](N)CC(C)C)C(=O)NCC(=O)N[C@@H](CCCCN)C(=O)N[C@@H](CCC(=O)O)C(=O)N[C@@H](Cc1ccccc1)C(=O)N[C@@H](CCCCN)C(=O)N[C@@H](CCCNC(=N)N)C(=O)N[C@H](C(=O)N[C@H](C(=O)N[C@@H](CCC(N)=O)C(=O)N[C@@H](CCCNC(=N)N)C(=O)N[C@H](C(=O)N[C@@H](CCCCN)C(=O)N[C@@H](CC(=O)O)C(=O)N[C@@H](Cc1ccccc1)C(=O)N[C@@H](CC(C)C)C(=O)N[C@@H](CCCNC(=N)N)C(=O)N[C@@H](CC(N)=O)C(=O)N[C@@H](CC(C)C)C(=O)N[C@H](C(=O)N1CCC[C@H]1C(=O)N[C@@H](CCCNC(=N)N)C(=O)N[C@H](C(=O)N[C@@H](CCC(=O)O)C(=O)N[C@@H](CO)C(=O)O)[C@@H](C)O)C(C)C)[C@@H](C)CC)C(C)C)[C@@H](C)CC |  |  | inactive |  |  |
| H-GLWEKIDKFASII-OH | > 65.8 µM | > 65.8 µM |  |  |  |
| H-LLKELWTKIKGAGKAVLGKIKGLL-OH [Ponericin L2] | 24.7 µM |  |  | 17.6 | 1.4 µM |
| H-IWLTALKFLGKHAAKHLAKQQLSKL-OH [Lycotoxin I] | 2.4 µM | > 35.2 µM |  | < 0.07 |  |
| H-GLADFLNKAVGKVVDFVKS-NH2 [Desertcolin 1] | > 49.9 µM | > 49.9 µM |  |  |  |
| H-ILGPVLGLVSRTLRRVLGIL-OH | 8.7 µM | 2.2 µM |  | 3.9 |  |
| H-GFLDIIEKIAKSW-OH | > 65.8 µM | 10.5 µM |  | > 6.3 |  |
| H-GAWKNFWSSLRKGFYDGEAGRAIRR-OH | > 34.1 µM | > 34.1 µM |  |  |  |
| H-GLRRLLGRLLRRLGRLLLR-OH | 25.7 µM | 4.4 µM |  | 5.8 |  |
| H-GLLGLLGSVVSHVVPAIVGHF-NH2 [Maculatin 1.3] | 8.02 µM | 4 µM |  | 2.01 |  |
| H-GFKDLLKGAAKALVKTVLF-NH2 [Ascaphin-8] | 2.9 µM | 1.2 µM |  | 2.4 |  |
| H-GNNRPVYIPQPRPPHPRI-OH [Apidaecin IA] | > 47.4 µM | > 47.4 µM |  |  |  |
| CC[C@H](C)[C@H](NC(=O)[C@H](CO)NC(=O)[C@H](CC(C)C)NC(=O)[C@H](Cc1ccccc1)NC(=O)CN)C(=O)N[C@@H](CC(C)C)C(=O)N[C@@H](CCCCN)C(=O)N[C@@H](CCCCN)C(=O)N[C@H](C(=O)N[C@@H](CC(C)C)C(=O)N1CCC[C@H]1C(=O)N[C@@H](CCCCN)C(=O)N[C@H](C(=O)N[C@@H](CCSC)C(=O)N[C@@H](C)C(=O)N[C@@H](Cc1cnc[nH]1)C(=O)N[C@@H](CCSC)C(=O)N[C@@H](CCCCN)C(N)=O)C(C)C)C(C)C [MELECTIN] | 7.75 µM |  |  |  |  |
| H-FFHHIFRGIVHVGKTIHRLVTG-OH [Piscidin 3] | 6.9 µM |  |  |  |  |
| H-NLVSGLIEARKYLEQLHRKLKNRKV-OH | > 33.3 µM | > 33.3 µM |  |  |  |
| H-GFGKAFHSVSNFAKKHKTA-NH2 [STYELIN A] | > 48.5 µM | > 48.5 µM |  |  |  |
| CC[C@H](C)[C@H](NC(=O)[C@H](CC(C)C)NC(=O)[C@@H]1CCCN1C(=O)[C@H](Cc1ccccc1)NC(=O)[C@H](CC(C)C)NC(=O)[C@@H](N)Cc1ccccc1)C(=O)N[C@H](C(=O)N[C@@H](CO)C(=O)N[C@@H](Cc1ccccc1)C(=O)N[C@@H](CC(C)C)C(=O)N[C@@H](CO)C(=O)N[C@@H](CCCCN)C(=O)N[C@H](C(=O)N[C@@H](CC(C)C)C(=O)O)C(C)C)[C@H](C)O | 34.6 µM | 16.7 µM |  | 2.07 |  |
| H-ILGPVLGLVSDTLDDVLGIL-OH | > 49.4 µM | > 49.4 µM |  |  |  |
| H-GLKKLLGKLLKKLGKLLLK-OH | 25.1 µM | > 47.5 µM | Active | < 0.5 |  |
| H-GWFDVVKHIAKRF-NH2 | 10.6 µM | 2.99 µM |  | 3.55 |  |
| H-SLSRFLRFLKIVYRRAF-NH2 | 8.6 µM | 0.83 µM |  | 10.4 |  |
